High-throughput results deposited in PubChem by Johns Hopkins Ion Channel Center.
KCNQ1 inh: inhibitors of human KCNQ1 channel, primary screen, cell-based, thallium flux, high-throughput | 310,000 compounds, 1.3% hits | Potassium voltage-gated channel subfamily KQT member 1 (Homo sapiens), P51787 | B-score at 10 µM | CHO-K1 KCNQ1, FluxOR thallium flux fluorescence; active compounds read high;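 active means compounds whose thallium flux B-score, printed positive for inhibition, exceeds three library SD while starting fluorescence stays within three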;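 further: channel opened by potassium depolarization with thallium stimulus after 20 min compound exposure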
Target sequence (P51787 whole entry, looked up): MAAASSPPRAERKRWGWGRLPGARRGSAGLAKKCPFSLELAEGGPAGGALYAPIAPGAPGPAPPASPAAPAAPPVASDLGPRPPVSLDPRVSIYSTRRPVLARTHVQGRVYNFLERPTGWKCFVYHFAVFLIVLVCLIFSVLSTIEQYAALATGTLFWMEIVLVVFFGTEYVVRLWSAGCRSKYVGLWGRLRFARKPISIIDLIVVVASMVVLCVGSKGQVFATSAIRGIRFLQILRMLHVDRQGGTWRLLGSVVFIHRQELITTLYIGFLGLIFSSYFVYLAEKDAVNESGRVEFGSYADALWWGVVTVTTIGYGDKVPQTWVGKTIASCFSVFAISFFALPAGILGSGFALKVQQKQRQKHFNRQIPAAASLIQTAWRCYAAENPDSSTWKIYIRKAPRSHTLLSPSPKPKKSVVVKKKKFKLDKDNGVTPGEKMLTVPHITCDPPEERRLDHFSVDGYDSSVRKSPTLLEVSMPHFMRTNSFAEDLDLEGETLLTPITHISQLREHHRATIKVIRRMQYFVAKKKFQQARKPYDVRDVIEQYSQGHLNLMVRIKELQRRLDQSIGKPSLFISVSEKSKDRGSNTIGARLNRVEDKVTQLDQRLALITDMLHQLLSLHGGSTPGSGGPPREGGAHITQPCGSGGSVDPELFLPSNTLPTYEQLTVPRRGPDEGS
hERG rescue: hERG rescue from dofetilide block, primary screen, cell-based, CHO-hERG, FluxOR thallium flux, dofetilide IC70; Voltage-gated inwardly rectifying potassium channel KCNH2 (Homo sapiens), Q12809; dofetilide IC70 present; activation (rescue from dofetilide block), less the hit threshold, % at 10 µM; 310,000 compounds, 0.51% hits; AID 1511, 2009;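 active means activation above the mean of controls blocked by dofetilide plus 5 SD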;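 further: thallium influx through hERG after potassium depolarization seen as dye fluorescence rise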
Kir21 block: inhibitors of mouse Kir2.1 inward-rectifier potassium channel | Inward rectifier potassium channel 2 (Mus musculus), P35561 | HEK293-Kir2.1, FluxOR thallium flux fluorescence; active compounds read low | B-score at 10 µM | 310,000 compounds, 0.85% hits | AID 1672, 2009;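 active means fluorescence ratio B-score at or below minus 3 SD of library scores, with starting-brightness B-score within 2 SD, cut at about -4.2 in these data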;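 further: channel flux triggered by added potassium and thallium sulfate stimulus; B-score of peak minus minimum fluorescence over baseline after thallium stimulus; more negative B-score means stronger Kir2.1 block with less thallium influx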
KCNQ1 pot: potentiators or activators of KCNQ1 channel, primary screen, cell-based, thallium flux, high-throughput. 310,000 compounds, 0.35% hits. AID 2648, 2010. Potassium voltage-gated channel subfamily KQT member 1 (Homo sapiens), P51787. B-score at 10 µM. CHO-K1 KCNQ1, thallium flux FluxOR fluorescence; active compounds read high;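 active means fluorescence ratio B-score, a plate-corrected score, at least three library SD, with initial intensity B-score within 5 SD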
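Medium – assay buffer, equal DMSO in all wells · Material – CHO-K1 cell line with stable KCNQ1 potassium channel expression · Signal – kinetic FluxOR thallium fluorescence, 10-s 1-Hz baseline, 110-s post-stimulus read · Compound – single concentration per compound, DMSO matched to controls · Schedule – 37 °C overnight plating, 90-min dark dye load, 20-min compound pretreatment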
KCNK9 block: KCNK9 potassium channel inhibitors, primary screen, HEK293 cells, thallium flux. AID 488922, 2010. Potassium channel subfamily K member 9 (Homo sapiens), Q9NPC2. 310,000 compounds, 1.2% hits. FluxOR thallium flux fluorescence; active compounds read low. B-score at 10 µM;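 active means ratio B-score over 3 SD below the library mean, with starting fluorescence within 5 SD of its mean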;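 further: negative B-score means less thallium flux so channel inhibition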
KCNK3 inh: human KCNK3 channel inhibitors, primary screen, CHO cells, FluxOR thallium flux, B-score. Potassium channel subfamily K member 3 (Homo sapiens), O14649. FluxOR fluorescence; active compounds read low. B-score at 10 µM. 340,000 compounds, 0.84% hits. AID 602410, 2012;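 active means B-score under library mean minus 4 SD, starting fluorescence ratio at most library mean plus 5 SD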;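 further: more negative B-score means stronger inhibition of thallium flux through KCNK3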
KCNK9 block conf: KCNK9 potassium channel inhibitors, confirmation, HEK293 cells, thallium flux, duplicate; inhibition, % at 10 µM; shares compounds with KCNK9 block; FluxOR thallium flux fluorescence; 4,900 compounds, 43% hits;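 active means thallium signal inhibited by more than 5 SD of the compound-free buffer control wells, on both duplicate plates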;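 further: 0% = assay buffer control wells without compound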
Kir2-1 spec: mouse Kir2.1 channel inhibition, confirmation, selectivity assay for KCNK9 modulator project, cell-based, HEK293, thallium flux | AID 492993, 2010 | Kir2.1 cells, FluxOR thallium flux fluorescence | shares compounds with KCNK9 block | 4,900 compounds, 4% hits | inhibition, % at 10 µM;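 active means thallium signal drop more than 5 SD beyond the mean of the no-compound control wells, seen in both duplicate plates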;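 further: signal is fluorescence rise after thallium addition divided by baseline fluorescence; plate controls were assay buffer only for no effect and full block by chlorpromazine control for full effect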
HEK293 Tl ctr: thallium flux in non-induced HEK293 cells, confirmation, counter-screen for KCNK9 inhibitor project, cell-based, second counter screen, non-induced KCNK9-HEK293 | shares compounds with KCNK9 block | FluxOR thallium flux | inhibition, % at 10 µM | 4,900 compounds, 40% hits | AID 492997, 2010;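 active means thallium signal drop beyond 5 SD of the untreated control mean, on both duplicate plates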;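 further: plate controls were buffer only IC0 wells for no effect and SID17386958 at its maximal inhibitory level for full effect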
KCNK3 inh conf: retest of human KCNK3 channel inhibitors, confirmation, CHO cells, FluxOR thallium flux, triplicate. shares compounds with KCNK3 inh. FluxOR fluorescence; 0% buffer, 100% carvedilol maximal block. ratio percent of control, % at 10 µM. 2,400 compounds, 99% hits;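 active means ratio percent of control, averaged over triplicates, above buffer control mean plus 5 SD, cut at about 64% in these data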;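 further: ratio is the fluorescence rise from min to max over baseline after thallium stimulus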
KCNK3 noninduced: thallium flux inhibition in non-induced cells, primary screen, counter-screen for KCNK3 inhibitor project, cell-based, non-induced KCNK3 line, FluxOR thallium, triplicate | thallium flux ratio (lower = more inhibition) at 10 µM | 2,400 compounds, 40% hits | non-induced KCNK3 parental cells; active compounds read low | shares compounds with KCNK3 inh | AID 651747, 2012;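 active means thallium flux ratio, averaged over three wells, more than 5 SD below the buffer control mean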;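 further: host cells are CHO cells without KCNK3 induction; ratio is peak minus trough fluorescence over baseline then normalized to buffer controls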
Active calls of the source: *; i = inactive; / = no result shown. Rows were chosen to be rich in hits. Some 3.7% of all compounds tested hit in one or more screens of this group.

SMILES | KCNQ1 inh | hERG rescue | Kir21 block | KCNQ1 pot | KCNK9 block | KCNK3 inh | KCNK9 block conf | Kir2-1 spec | HEK293 Tl ctr | KCNK3 inh conf | KCNK3 noninduced
CC(=O)c1cccc(NC(=O)CN2CCc3cc4c(cc3C2C)OCCCO4)c1 (stereo not drawn) | i | -10 | 0.47 | i | i | i | i | i | i | / | /
COc1cc(N=c2ssnc2Cl)c(OC)cc1Cl | i | -20 | -1.6 | i | i | i | i | i | i | / | /
Cc1cccc(-c2ocnc2C(=O)Nc2ccccc2NC(=O)c2ccccn2)c1 | i | -9 | 0.69 | i | -11* | -9.7* | 36%* | i | 29%* | 109* | 0.16*
CC(C)N(Cc1ccccc1)S(=O)(=O)c1ccc(F)cc1 | i | -10 | -2.3 | i | i | i | / | / | / | / | /
O=C(NC12CC3CC(CC(C3)C1)C2)c1ccc(-c2ccc(Cl)cc2)o1 | i | -11 | -0.29 | i | i | i | / | / | / | / | /
COc1ccccc1C(c1nnnn1C(C)(C)C)N1CCN(Cc2ccncc2)CC1 (stereo not drawn) | i | -8 | 1.9 | i | -19* | -9.2* | 76%* | i | 34%* | 116* | i
COc1cc2cncc(Cc3ccc(Cl)cc3)c2cc1OC | / | / | / | / | / | i | / | / | / | / | /
CCn1c(SCCN2CCCCC2)nc2c1c(=O)n(C)c(=O)n2C | / | / | / | / | / | i | / | / | / | / | /
CCCC/C(O)=C1\C(=O)CCCC1=NCCc1c(C)[nH]c2ccc(OC)cc12 | i | -6 | -1.4 | i | i | i | / | / | / | / | /
CC1=NOC(=O)/C1=C\c1ccc(-c2ccc(Cl)cc2Cl)o1 | i | -5 | 2.7 | i | i | i | i | i | i | / | /
CC(C)=CCOc1ccc2ccc(=O)oc2c1 | i | -6 | 0.47 | i | -12* | -9.2* | 37%* | i | 34%* | 119* | i
Cc1cc2cccc(C)c2nc1SCC(=O)NC1CCCCC1 | i | -2 | -0.29 | i | -12* | -9.5* | i | i | i | 92* | i
O=C(Nc1ccc(Cl)c(S(=O)(=O)N2CCOCC2)c1)c1cc(-c2ccccn2)nc2ccccc12 | i | -21 | -0.64 | i | -9.5* | -8.8* | i | i | i | 123* | i
c1ccc(-c2csc(N3CCCCCC3)n2)cc1 | i | -5 | 1.4 | i | i | i | / | / | / | / | /
Cc1cc(Cl)cc(C)c1OCC(=O)NC1CCCCCC1 | / | / | / | / | / | i | / | / | / | / | /
O=C/C(=C\Nc1ccccn1)c1nc2cc(Cl)ccc2o1 | i | -10 | -2.1 | i | -8.5* | i | 35%* | i | i | 114* | i
COc1ccccc1OCC(=O)Nc1cccc(-c2nnc(-c3ccco3)o2)c1 | i | -25 | 0.72 | i | -8.6* | -10* | 31%* | i | i | 103* | i
COc1ccccc1-c1nnc(SC/C(O)=C(\C#N)c2nc3ccccc3[nH]2)n1C1CCCCC1 | i | -4 | -0.48 | i | -12* | i | 72%* | i | i | / | /
CCOc1ccc(OCCN2CCCCC2)cc1 | i | -4 | -0.42 | i | i | i | / | / | / | / | /
COc1ccccc1OCCCN1C(=O)C(=O)c2cccc(C)c21 | i | -15 | 0.77 | i | -12* | -10* | 49%* | i | i | 112* | i
CCN(CC)C(=O)C1CCCN(c2ccc([N+](=O)[O-])cc2/C=N/NC(=O)c2cccc(Br)c2)C1 (stereo not drawn) | i | -8 | 0 | i | -12* | i | 42%* | i | 32%* | 134* | 0.13*
Cc1cc(Cl)ccc1C(=O)C1CCCN(C(=O)c2cncs2)C1 (stereo not drawn) | i | -4 | -1.1 | i | i | i | / | / | / | / | /
CCN(CC)S(=O)(=O)c1ccc(N2CCOCC2)c(NC(=O)c2cc([N+](=O)[O-])ccc2Cl)c1 | i | -5 | -0.17 | i | i | i | / | / | / | / | /
O=C(O)CCNC(=O)c1ccc(N=Nc2ccc(O)c(C(=O)O)c2)cc1 | i | -4 | 0.59 | i | i | / | / | / | / | / | /
Cc1ccc(C(=O)N2N=C(c3ccccc3)CC2(O)C(F)(F)F)o1 (stereo not drawn) | i | -13 | 1 | i | -11* | i | 55%* | i | 32%* | / | /
O=c1oc(C2(O)CCCCC2)cc2ccc(/C=C/c3ccc(F)cc3)cc12 | / | / | / | / | / | i | / | / | / | / | /
Cc1ccc(O)c(C(=O)c2cnc3c(c2)COc2ccc(C)cc2-3)c1 | i | -1 | 0.86 | i | -13* | i | 72%* | i | 40%* | 113* | i
CC(C)=CCc1cc([C@@H]2CC(=O)c3ccc(O)c(CC=C(C)C)c3O2)ccc1O | i | -9 | 0.63 | i | -11* | -16* | 61%* | i | 30%* | 141* | 0.12*
